High-throughput results: PubChem, NMMLSC
GSH bead fluor: GSH bead compound fluorescence profile | fluorescence (KMESF) at 10 µM | hit rate 0.25% among 190,000 | AID 1776 | GSH beads flow cytometry, compound fluorescence 488/530 nm; stronger effect = higher value; in the data active means fluorescence above about 89;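 further: glutathione beads carrying GST-tagged Bcl family fusion proteins plus one bare bead set; values are compound well signal with DMSO vehicle wells as background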
DSG3 Ab inh: human desmoglein-3 autoantibody binding inhibition. P32926. DSG3-coupled beads, scFv-anti-DSG3-GFP binding, flow cytometry; stronger effect = lower value. binding (percent of control), % at 10 µM. hit rate 0.48% among 310,000. AID 588358;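 active means binding more than 3 SD below its plate's average and above zero; inconclusive means below that plate limit but binding exactly zero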;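 further: hits lower antibody fragment binding to DSG3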
Target sequence (P32926 whole entry, looked up, the tested form may be a part): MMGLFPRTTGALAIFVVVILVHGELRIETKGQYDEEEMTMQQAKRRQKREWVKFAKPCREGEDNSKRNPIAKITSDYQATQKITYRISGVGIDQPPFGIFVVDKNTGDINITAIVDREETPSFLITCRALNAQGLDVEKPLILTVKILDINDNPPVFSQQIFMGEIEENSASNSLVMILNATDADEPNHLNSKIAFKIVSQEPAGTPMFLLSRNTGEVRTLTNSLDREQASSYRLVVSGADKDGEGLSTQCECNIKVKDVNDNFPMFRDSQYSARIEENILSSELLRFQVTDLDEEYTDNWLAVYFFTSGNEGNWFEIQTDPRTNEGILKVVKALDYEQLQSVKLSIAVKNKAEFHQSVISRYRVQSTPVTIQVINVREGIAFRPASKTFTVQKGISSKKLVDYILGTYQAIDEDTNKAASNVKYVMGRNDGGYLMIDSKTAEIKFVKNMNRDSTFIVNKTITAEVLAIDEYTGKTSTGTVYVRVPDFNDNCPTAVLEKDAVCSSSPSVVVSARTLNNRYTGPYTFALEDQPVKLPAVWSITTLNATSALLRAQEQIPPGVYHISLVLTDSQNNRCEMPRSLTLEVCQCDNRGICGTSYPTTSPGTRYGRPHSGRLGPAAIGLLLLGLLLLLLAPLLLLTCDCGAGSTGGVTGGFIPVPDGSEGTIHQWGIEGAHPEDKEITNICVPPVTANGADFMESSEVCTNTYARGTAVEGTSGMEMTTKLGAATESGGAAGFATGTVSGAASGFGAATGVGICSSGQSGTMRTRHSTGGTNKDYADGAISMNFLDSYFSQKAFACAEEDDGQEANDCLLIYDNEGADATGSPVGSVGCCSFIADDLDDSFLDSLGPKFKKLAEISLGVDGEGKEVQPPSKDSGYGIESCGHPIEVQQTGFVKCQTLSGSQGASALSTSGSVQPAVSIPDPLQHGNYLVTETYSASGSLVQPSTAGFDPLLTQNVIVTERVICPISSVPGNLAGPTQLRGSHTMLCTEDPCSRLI
Avidin fluor: compound fluoresces at 488/530 nm on avidin beads. compound fluorescence 488/530 nm, flow cytometry; stronger effect = higher value. fluorescence (KMESF) at 10 µM. hit rate 0.38% among 220,000; in the data active means fluorescence above about 47
Arr AP2 block: human beta-arrestin and AP2 interaction inhibition. FITC-arrestin peptide / GST-AP2 beads, flow cytometry; AP2 beta2 appendage carries R879A mutation. hit rate 0.31% among 340,000. inhibition, % at 10 µM. AID 504490;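 active means inhibition above a set limit, near 3 SD of compounds lacking own fluorescence, cut at about 54% in these data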;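 further: plate controls were DMSO wells for no effect and 5 µM unlabelled arrestin peptide for full effect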
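System: GST-AP2 R879A glutathione beads | Also added: FITC-arrestin peptide, 50 nM | Times: 12 min plus 1 h, RT | Signal: Bead flow cytometry, FITC channel | Buffer or medium: PBS with 0.05% Tween 20 and 0.1% BSA | Read-out basis: Percent drop in bead-associated FITC signal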
* marks the source's active call; other numbers are inactive results; u = inconclusive; x = not tested or not shown. The list is not random: actives were taken first. Their share in the collection is about 1.1%.

SMILES | GSH bead fluor | DSG3 Ab inh | Avidin fluor | Arr AP2 block
COc1cccc(Cn2nnc(C(=O)Nc3cc(C)ccc3OC)c2N)c1 | 12 | -1.1* | 7 | 1
O=C(Nc1ccc2c(c1)oc1ccc(S(=O)(=O)N3CCCC3)cc12)C1CC1 | 30 | 71* | 13 | 13
CCC(=O)N1CCc2cc(Br)cc(S(=O)(=O)CCC(=O)NCc3ccco3)c21 | 20 | 97 | 51* | -3
Cc1ccc(Cn2cc(C(=O)c3ccc(F)cc3)c(=O)c3cc4c(cc32)OCCO4)cc1 | 11 | 0.5* | 7 | 3
COc1ccccc1CNC(=O)COC(=O)c1ccc(S(=O)(=O)N2CCCC2)cc1 | 14 | 78 | 8 | 6
NCC12CC3CC(CC(O)(C3)C1)C2 | 262* | 100 | 7 | 4
CN(Cc1cc2ccccc2[nH]c1=O)S(C)(=O)=O | 18 | 54* | 28 | 27
CC(Nc1nc(-c2ccc(F)cc2)cs1)c1nc2cc(Cl)c(Cl)cc2n1CCCO (stereo not given) | x | 87* | x | 2
Cc1nc2ccccc2n1CC(=O)OCC(=O)N1CCC(C)CC1 | x | 89 | x | 14
CC(C)C(=O)Nc1ccc(Oc2ccc3c(c2)C(=O)NC3=O)cc1 | x | 101 | x | 2
COc1ccc2[nH]c3c(c2c1)CCN1C(=O)C(CC(=O)NCc2ccco2)C[C@H](C(=O)N2CCCCC2)[C@@]31CCc1ccccc1 (stereo not given in full) | x | 96 | x | 21
COc1cc(C(=O)NNC(=S)NC(=O)c2ccc(Cl)cc2)cc(OC)c1OC | 446* | 107 | 20 | 1
CCCn1c(SCC(=O)Nc2ccc(Cl)cc2F)nc(O)cc1=O | x | x | x | -6
Cc1ccc(S(=O)(=O)N2CCC(C(=O)Nc3ccc4c(c3)OCO4)CC2)cc1 | 28 | 103 | 1 | 4
CN(C)c1ccc(C(O)P(=O)(OC2CCCCC2)OC2CCCCC2)cc1 (stereo not given) | x | 122 | 3 | -7
CSc1ccc(S(=O)(=O)N(CC(=O)NN=C2CCN(C)CC2)c2ccc(C)cc2)cc1 | 11 | 86 | 63* | -6
Cc1ccc(C(=O)OCC(=O)NCc2ccccc2)s1 | x | 96 | x | x
Nc1nc2ccc(O)cc2s1 | 187* | 109 | 5 | 3
O=C(COC(=O)C1(c2cccc(F)c2)CCCC1)NCc1cccs1 | 15 | 105 | 8 | 14
Fc1ccc(-c2cc(C(F)(F)C(F)F)[nH]n2)cc1 | x | 99 | 79* | -6
O=C(Nc1ccccc1)OCCCCCOC(=O)Nc1ccccc1 | x | 79* | x | -17
COc1cc(C(=O)Nc2cccc(-c3nc4cc(C)ccc4o3)c2C)cc(OC)c1OC | 53 | 80* | 10 | 1
Cc1ccc2c(c1)cc(CN(Cc1ccco1)C(=O)COc1ccccc1)c1nnnn12 | 53 | x | 102* | -4
Cc1cc(S(=O)(=O)N2CCCCC2)ccc1OCC(=O)Nc1ccccc1 | x | 93 | x | 27
CCOc1ccc(C(=O)N/N=C/c2ccc(-c3ccc(S(=O)(=O)Nc4ncccn4)cc3)o2)cc1 | 11 | 101 | 8 | 6
SMILES | GSH bead fluor | DSG3 Ab inh | Avidin fluor | Arr AP2 block
O=C(/C=C/c1ccc(F)cc1)Nc1cc(S(=O)(=O)N2CCOCC2)ccc1N1CCOCC1 | x | 100 | x | x
COc1ccc(N2C(=O)NC(NC(=O)C(C)(C)C)(C(F)(F)F)C2=O)cc1 (stereo not given) | x | 96 | x | 40
Cc1ccccc1NC(=O)Cn1cnc2c(oc3nc4c(cc32)COC(C)(C)C4)c1=O | 11 | 106 | 6 | -1
CNS(=O)(=O)c1ccc(C(C)(C)C)cc1 | 11 | 99 | 11 | 1
Cc1nc(N2CCN(c3ccccc3)CC2)[nH]c(=O)c1Cc1cccc2ccccc12 | 23 | x | 197* | x
CCCCCSc1nnc(N)s1 | x | x | 8 | 8
CCOc1ccc2[nH]c(=O)c(C(c3nnnn3C3CCCCC3)N3CCN(CC)CC3)cc2c1 (stereo not given) | 54 | 91 | 76* | -8
CC(=O)N1N=C(c2ccc3ccccc3c2)OC12CCCC2 | x | x | 5 | -2
CCOc1ccc(C(CCc2ccccc2)NC(=O)c2ccccc2OC)cc1OCC (stereo not given) | 21 | 102 | 51* | 11
CS(=O)(=O)c1ccc(S(=O)CC(=O)OCc2ccccc2)c([N+](=O)[O-])c1 (stereo not given) | 12 | 81 | 10 | -7
Cc1ccc(OCc2cc(C(=O)N3CCN(c4ccccc4)CC3)no2)cc1C | x | x | x | 7
COc1cc(N=c2ssnc2Cl)c(OC)cc1Cl | 9 | 85* | 5 | -3
CCCCCCOc1ccc(N2C(=O)CC(N3CCN(CCN=CC4C(=O)CC(C)(C)CC4=O)CC3)C2=O)cc1 (stereo not given) | 14 | 103 | 85* | 3
NS(=O)(=O)c1ccc(-c2ccc(/C=C3\SC(=S)N(C4CCS(=O)(=O)C4)C3=O)o2)cc1 (stereo not given) | x | 77* | 7 | 17
O=c1oc(-c2cccs2)nc2c1cnn2-c1ccccc1 | 6 | 86* | 7 | -10
Cc1cccc(NC(=O)C2CCCN(S(=O)(=O)c3ccc4[nH]c(=O)ccc4c3)C2)n1 (stereo not given) | x | x | x | 0
Cc1cc(Cl)ccc1N=c1ssnc1Cl | 7 | 53* | 8 | 3
O=S(=O)(c1ccc(Br)s1)N1CCNCC1 | x | 93 | 6 | -7
COC(=O)CCCNC(=O)c1ccccn1 | 7 | 101 | 229* | 12
O=c1c2ccccc2c2ccccc2c(=O)n1CC1CCCO1 (stereo not given) | 252* | 107 | 4 | -6
Cc1cnc(NC(=O)CSc2nnc(COc3ccccc3)o2)s1 | x | x | 5 | 10
O=C(NN=C1CCCCCCC1)c1ccc2ccccc2n1 | 12 | 111 | 19 | -3
CC(C)C(NS(=O)(=O)c1cccs1)C(=O)NCc1ccccc1 (stereo not given) | x | x | x | -11
C/C(CC(=O)NCc1ccco1)=N\NC(=O)CC#N | 14 | 89 | 11 | x
COc1ccc(C2Nc3ccccc3C(=O)N2Cc2ccco2)cc1COc1ccccc1F (stereo not given) | 18 | 103 | 3 | 6
SMILES | GSH bead fluor | DSG3 Ab inh | Avidin fluor | Arr AP2 block
CSc1ccc(C2=C/C(=C3/SC(=S)NC3=O)c3ccccc3O2)cc1 | x | 81* | x | 5
C/C(=N\NC(=S)NC1CCCCC1)c1ccccc1 | 9 | 83* | 18 | 10
COc1ccc(-c2nn(-c3ccccc3)cc2/C=N/NC(=O)c2cccc(S(=O)(=O)Nc3ccccc3OC)c2)cc1 | 8 | 83* | 36 | 4
CCOc1ccc(CC(=O)NNC(=S)NC2CCCCC2)cc1OCC | 128* | 112 | 4 | 0
COc1ccc(/C=C/C(=O)c2ccccc2O)cc1 | 17 | 99 | 69* | 5
CC(C)CN(C(=O)CN1C(=O)NC2(CCc3ccccc32)C1=O)C1CCS(=O)(=O)C1 (stereo not given) | x | 107 | x | -9
O=C(Nc1ccccc1Cl)c1cc(S(=O)(=O)N2CCCCC2)ccc1N1CCOCC1 | 10 | 93 | 17 | 8
COCCOc1ccc(C(F)(F)F)cc1NC(=O)c1ccc(C)cc1 | 12 | 99 | 59* | 22
CC(=O)Nc1nonc1-c1nc2ccccc2n1CCC#N | 25 | 87 | 9 | -4
Cn1cccc1C(=O)NC(=O)CSc1cccc[n+]1[O-] | 12 | 95 | 12 | 0
Cc1cc(Nc2ncc(Cl)cc2Cl)n(-c2ccccn2)n1 | 268* | 70 | 7 | 27
Cc1ccc(CNC(=O)C2CCC(=O)N(CCc3cccc(F)c3)C2)cc1 (stereo not given) | x | 105 | x | 5
